Measurements from ChEMBL document CHEMBL1157434, “2-Aminopropane-1,2,3-tricarboxylic acid: Synthesis and co-crystallization with the class A beta-lactamase BS3 of Bacillus licheniformis” (Bioorg Med Chem Lett, 2008).
pKi: −log10 of the molar value.

How the values were obtained:
[1] = Inhibition of beta-lactamase TEM1 in 25 mM acetate buffer at pH 5
Outline: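 Hydrolysis rates were measured without and with inhibitor at varying concentrations. Ki was derived from a plot of V0/Vi against inhibitor concentration. Performed three times.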

[2] = Inhibition of beta-lactamase TEM1 in 50 mM phosphate buffer at pH 7.2 at 2 mM
Enterobacter cloacae = experiment: Inhibition of Enterobacter cloacae beta-lactamase P99 in 50 mM phosphate buffer at pH 7.2 at 100 uM; values are per cent of control
[3] = molecular target: T1, Imipenem-hydrolyzing beta-lactamase (Enterobacter cloacae) (UniProt P52663); experiment: Inhibition of Enterobacter cloacae beta-lactamase NMCA in 50 mM phosphate buffer at pH 7.2 at 100 uM; values are per cent of control
T1 sequence (whole entry): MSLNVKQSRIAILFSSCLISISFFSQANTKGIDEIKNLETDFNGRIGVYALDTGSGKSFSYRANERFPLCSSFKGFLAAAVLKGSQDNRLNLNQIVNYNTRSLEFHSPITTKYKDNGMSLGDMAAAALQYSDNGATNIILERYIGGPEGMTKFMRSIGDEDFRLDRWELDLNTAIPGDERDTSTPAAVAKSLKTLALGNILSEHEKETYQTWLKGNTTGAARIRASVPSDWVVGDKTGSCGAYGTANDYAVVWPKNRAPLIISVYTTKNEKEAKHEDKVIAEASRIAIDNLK

Bacillus licheniformis = experiment: Inhibition of Bacillus licheniformis beta-lactamase BS3 in 50 mM phosphate buffer at pH 7.2 at 100 uM; values are per cent of control
[4] = molecular target: Beta-lactamase OXA-10 (Pseudomonas aeruginosa) (UniProt P14489); experiment: Inhibition of Pseudomonas aeruginosa beta-lactamase Oxa-10 in 50 mM phosphate buffer at pH 7.2 at 100 uM; values are per cent of control
[5] = Inhibition of Bacillus licheniformis beta-lactamase BS3 in 25 mM acetate buffer at pH 5
Outline: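 Purified BS3 (1–100 nM) mixed with inhibitor and the chromogenic substrate nitrocefin. Ki obtained from a plot of V0/Vi (uninhibited over inhibited hydrolysis rate) against inhibitor concentration. Three independent runs.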

[6] = Inhibition of beta-lactamase TEM1 in 50 mM phosphate buffer at pH 7.2 at 0.2 mM
[7] = tested on: beta-lactamase BcII (Bacillus cereus); experiment: Inhibition of Bacillus cereus beta-lactamase Bc2 in 50 mM phosphate buffer at pH 7.2 at 100 uM; values are per cent of control

Beta-lactamase OXA-10 (Pseudomonas aeruginosa), sequence (P14489 whole entry): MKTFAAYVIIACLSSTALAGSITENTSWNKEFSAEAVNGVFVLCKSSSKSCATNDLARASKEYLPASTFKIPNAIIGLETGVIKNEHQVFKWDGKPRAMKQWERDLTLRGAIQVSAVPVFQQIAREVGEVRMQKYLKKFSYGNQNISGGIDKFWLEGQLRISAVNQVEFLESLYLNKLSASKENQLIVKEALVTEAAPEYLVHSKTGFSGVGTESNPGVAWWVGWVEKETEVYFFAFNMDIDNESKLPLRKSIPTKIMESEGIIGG

Structure (SMILES) | pKi [1] | residual activity [2] [%] | residual activity (Enterobacter cloacae) [%] | residual activity [3] [%] | residual activity (Bacillus licheniformis) [%] | residual activity [4] [%] | pKi [5] | residual activity [6] [%] | residual activity [7] [%]
NC(CC(=O)O)(CC(=O)O)C(=O)O | 3.82 | 95 | 81 | 94 | 88 | 100 |  |  | 
O=C(O)CC(C(=O)O)C(O)C(=O)O (stereo unspecified) [ISOCITRATE] | 2.82 |  |  |  |  |  | 2.66 |  | 
O=C(O)CC(O)(CC(=O)O)C(=O)O [CITRIC ACID] | 3.14 |  |  |  |  |  | 3.31 |  | 
CCOC(=O)CC(N)(CC(=O)OCC)C(=O)OCC |  |  | 87 | 60 | 82 | 98 |  | 71 | 92
